Experimental findings from PubChem BioAssay AID493149 (Broad Institute, 2011) are described below.

“And” between values parts separate entries of the source, which are not always exact repeats. Equal values may be shown once. Records with an inconclusive call do not appear. The source made the active and inactive calls.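 How the source made its calls: active means every repeat run gives a falling-signal curve whose half-maximal concentration stays within the set limit; inconclusive means runs disagree, flat moderate inhibition, or unreliable fit; inactive means flat weak response, opposite effect, or too weak.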

One test deals with C. albicans CaCi-8 + fluconazole, Alamar Blue growth, 48 h. Description: growth inhibition of resistant C. albicans with fluconazole, dose response, CaCi-8 strain, Alamar Blue, dry powder, set 9 (AID 493149).
Conditions: not given
The method in brief:
(§1)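 Assay system: Candida albicans CaCi-8, fluconazole-resistant clinical isolate, whole cells; amount: inoculum OD600 0.00015; buffer or medium: defined RPMI/MOPS medium, glucose, uridine; timing: 48 h compound growth at 37 °C, 2 h RT dye; technique: Alamar Blue fluorescence, 1:200 final, Ex 544 nm, Em 590 nm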
A general note: Alamar Blue is a resazurin reagent that responds to reducing activity.
`O=C(Cn1c2ccccc2c2nc3n(c(=O)c21)CCS3)N1CCCC1`: the AC50 (usually the concentration at which the activity in the assay is half-maximal) is 1.65 µM and 3.48 µM.
In the case of `COC(=O)Cn1nc(-c2cccc(F)c2)c2ccccc21`, the concentration at half-maximal activity (AC50) is 2.14 µM.
As to `COC(=O)[C@@H](C)n1nc(-c2ccccc2)c2ccccc21` (racemic), the concentration at half-maximal activity (AC50) is 15.9 µM.
In the case of `COC(=O)Cn1nc(-c2ccccc2)c2ccc(OC)cc21`, the half-maximal activity concentration (AC50) is 12.7 µM.
The same measure, in the same setting: next, `COC(=O)Cn1nc(-c2ccccc2OC)c2ccccc21`: 10.2 µM; `COC(=O)Cn1nc(-c2ccccc2C)c2ccccc21`: 6.96 µM; `COC(=O)Cn1nc(-c2ccccc2)c2cc(OC)ccc21`: 18.6 µM.
Still for that read-out and setting: next, `COC(=O)Cn1nc(-c2ccc(OC)cc2)c2ccccc21`: 8.3 µM; `COC(=O)Cn1nc(-c2ccccc2)c2cc(F)ccc21`: 6.98 µM.
Same read-out and setting: for `COC(=O)Cn1nc(-c2ccccc2)c2ccc(Cl)cc21` the value was 8.57 µM.
For `COC(=O)Cn1nc(-c2ccccc2)c2ccc(C)cc21`, the AC50 is 7.29 µM.
Turning to `COC(=O)Cn1nc(-c2ccccc2)c2ccccc21`, the AC50 is 2.18 µM.
On to `COC(=O)Cn1nc(-c2cccc(C)c2)c2ccccc21`, for which the AC50 was 1.34 µM.
For `COC(=O)Cn1nc(-c2cccc(OC)c2)c2ccccc21`, the concentration at half-maximal activity (AC50) is 1.2 µM.
For `COC(=O)Cn1c2ccccc2c2nc3n(c(=O)c21)CCS3`, the AC50 is 8.51 µM.
The same measure, in the same setting: for `COC(=O)Cn1nc(-c2ccccc2)c2ccc(F)cc21` the value was 8.34 µM; for `COC(=O)Cn1nc(-c2ccccc2)c2cc(C)ccc21`, 5.33 µM.
Take `COC(=O)Cn1nc(-c2ccc(F)cc2)c2ccccc21`: the AC50 was 8.21 µM.

System in a further test: not listed separately
The description is as above. The note with it: C. albicans CaCi-8 + fluconazole, Alamar Blue growth, 48 h; at 19.5 µM (top of the series). In short, it runs like this:
as §1
Regarding `COC(=O)Cn1nc(-c2cncnc2)c2ccccc21`, the activity change, negative = inhibition is -4.22% (inactive).

Still in this test, the particulars now being: C. albicans CaCi-8 + fluconazole, Alamar Blue growth, 48 h; at 26 µM (top of the series).
As for `CC(C)(C)OC(=O)Cn1nc(-c2ccccc2)c2ccccc21`, the activity change, negative = inhibition is 14.2% (inactive).
Consider `COC(=O)Cn1nc(-c2ccc(C(F)(F)F)cc2)c2ccccc21`, for which the activity change, negative = inhibition was -7.01% (inactive).
On to `CCOC(=O)Cn1nc(-c2ccccc2)c2ccccc21`, for which the activity change, negative = inhibition is -1.88% (inactive).
For the compound `c1ccc(-c2nn(Cc3ncco3)c3ccccc23)cc1`, the activity change, negative = inhibition is 4.54% (inactive).
As for `c1ccc(-c2nn(Cc3nn[nH]n3)c3ccccc23)cc1`, the activity change, negative = inhibition is -10.1% (inactive).
In the case of `COC(=O)CCn1nc(-c2ccccc2)c2ccccc21`, the activity change, negative = inhibition was -11.6% (inactive).
Regarding `N#CCn1nc(-c2ccccc2)c2ccccc21`, the activity change, negative = inhibition is -24.1% (inactive).
Turning to `CC(C)OC(=O)Cn1nc(-c2ccccc2)c2ccccc21`, the activity change, negative = inhibition was 6.95% (inactive).
Regarding `COC(=O)Cn1nc(-c2ccccc2)c2ccc(C#N)cc21`, the activity change, negative = inhibition was -13.5% (inactive).
The same measure, in the same setting: for `O=C(Cn1nc(-c2ccccc2)c2ccccc21)Oc1ccccc1` the value was -1.98% (inactive).
